Assay results from ChEMBL document CHEMBL5724801, “EUbOPEN Chemogenomics Library - Multiplex” (2024).
Values joined by “and” are separate entries in the source; they are usually repeats but may differ in a detail not shown here. Equal values may be shown once.

Test system: HEK-293T
Assay: Multiplex assay against HEK293T
Assay type: toxicity, cell-based
Conditions: human
How it was run: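 With compound added, live cells were imaged on a CQ1 microscope at 37°C and 5% CO2; staining with Hoechst33342, BioTracker Green Microtubule Cytoskeleton Dye, MitoTracker Red and Annexin V Alexa Fluor 680 had been done at seeding. The CellPathfinder machine-learning gating scheme split cells into Hoechst high-intensity objects or normal cells, normal cells into healthy, pyknosed or fragmented nuclei, and pyknosed cells into mitotic or apoptotic. The tubulin, mitochondrial-mass and membrane-permeability phenotypes are per cents of healthy-nucleus cells.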

[1] = 12 h, 1 µM, compound concentration 1 uM
[2] = 12 h, 10 µM, compound concentration 10 uM
[3] = 24 h, 1 µM, compound concentration 1 uM
[4] = 24 h, 10 µM, compound concentration 10 uM
[5] = 48 h, 1 µM, compound concentration 1 uM
[6] = 48 h, 10 µM, compound concentration 10 uM

Question: What does the source list for `Cc1nn(C)c2nc(NNC(=O)Nc3cc(Cl)nc(Cl)c3)cc(C(C)C)c12`?
Answer: Population Apoptotic (%) [1]: 27% and 40%; Population Fragmented Nuclei (%) [1]: 5%; Population Healthy Nuclei (%) [1]: 77% and 81%; Population Hoechst High Intensity Objects (%) [1]: 5% and 2%; Population Membrane Permeable-Phenotype (%) [1]: 0%; Population Mitochondria Different-Phenotype (%) [1]: 37% and 59%; Population Mitotic Cells (%) [1]: 72% and 60%; Population Normal (%) [1]: 94% and 97%; Population Pyknosed Nuclei (%) [1]: 16% and 13%; Population Tubulin-Different-Phenotype (%) [1]: 26% and 25%; Total Cell Count [1]: 467 and 383; Population Apoptotic (%) [2]: 55% and 46%; Population Fragmented Nuclei (%) [2]: 5% and 4%; Population Healthy Nuclei (%) [2]: 61% and 74%; Population Hoechst High Intensity Objects (%) [2]: 12% and 3%; Population Membrane Permeable-Phenotype (%) [2]: 1%; Population Mitochondria Different-Phenotype (%) [2]: 79% and 84%; Population Mitotic Cells (%) [2]: 44% and 53%; Population Normal (%) [2]: 88% and 96%; Population Pyknosed Nuclei (%) [2]: 32% and 21%; Population Tubulin-Different-Phenotype (%) [2]: 80% and 75%; Total Cell Count [2]: 300 and 396; Population Apoptotic (%) [3]: 31%; Population Fragmented Nuclei (%) [3]: 9% and 6%; Population Healthy Nuclei (%) [3]: 78% and 82%; Population Hoechst High Intensity Objects (%) [3]: 3% and 1%; Population Membrane Permeable-Phenotype (%) [3]: 0%; Population Mitochondria Different-Phenotype (%) [3]: 27% and 37%; Population Mitotic Cells (%) [3]: 68%; Population Normal (%) [3]: 96% and 98%; Population Pyknosed Nuclei (%) [3]: 11%; Population Tubulin-Different-Phenotype (%) [3]: 20% and 19%; Total Cell Count [3]: 608 and 512; Population Apoptotic (%) [4]: 59% and 55%; Population Fragmented Nuclei (%) [4]: 10% and 5%; Population Healthy Nuclei (%) [4]: 66% and 78%; Population Hoechst High Intensity Objects (%) [4]: 5%; Population Membrane Permeable-Phenotype (%) [4]: 0%; Population Mitochondria Different-Phenotype (%) [4]: 78% and 80%; Population Mitotic Cells (%) [4]: 40% and 44%; Population Normal (%) [4]: 94% and 95%; Population Pyknosed Nuclei (%) [4]: 22% and 16%; Population Tubulin-Different-Phenotype (%) [4]: 74% and 69%; Total Cell Count [4]: 321 and 440; Population Apoptotic (%) [5]: 27% and 18%; Population Fragmented Nuclei (%) [5]: 12% and 13%; Population Healthy Nuclei (%) [5]: 78% and 81%; Population Hoechst High Intensity Objects (%) [5]: 3% and 2%; Population Membrane Permeable-Phenotype (%) [5]: 1%; Population Mitochondria Different-Phenotype (%) [5]: 17% and 25%; Population Mitotic Cells (%) [5]: 72% and 81%; Population Normal (%) [5]: 96% and 97%; Population Pyknosed Nuclei (%) [5]: 9% and 5%; Population Tubulin-Different-Phenotype (%) [5]: 16% and 19%; Total Cell Count [5]: 912 and 748; Population Apoptotic (%) [6]: 62% and 45%; Population Fragmented Nuclei (%) [6]: 9%; Population Healthy Nuclei (%) [6]: 72% and 79%; Population Hoechst High Intensity Objects (%) [6]: 3% and 4%; Population Membrane Permeable-Phenotype (%) [6]: 0%; Population Mitochondria Different-Phenotype (%) [6]: 82% and 71%; Population Mitotic Cells (%) [6]: 37% and 55%; Population Normal (%) [6]: 96% and 95%; Population Pyknosed Nuclei (%) [6]: 18% and 10%; Population Tubulin-Different-Phenotype (%) [6]: 78% and 63%; Total Cell Count [6]: 387 and 593

Question: Which “Population Apoptotic (%)” value [1] does the source give for `COc1cccc2c1c(NS(=O)(=O)c1ccc(Cl)s1)nn2Cc1cccc(CNC(=O)C(C)(C)O)c1` here?
Answer: 31% and 34%

Question: And the “Population Fragmented Nuclei (%)” value [1]?
Answer: 6% and 7%

Question: And the “Population Healthy Nuclei (%)” value [1]?
Answer: 82% and 77%

Question: And the “Population Hoechst High Intensity Objects (%)” value [1]?
Answer: 6% and 10%

Question: And the “Population Membrane Permeable-Phenotype (%)” value [1]?
Answer: 0%

Question: And the “Population Mitochondria Different-Phenotype (%)” value [1]?
Answer: 39% and 52%

Question: What about the “Population Mitotic Cells (%)” value [1] of the same compound?
Answer: 68% and 65%

Question: And the “Population Normal (%)” value [1]?
Answer: 93% and 89%

Question: And the “Population Pyknosed Nuclei (%)” value [1]?
Answer: 10% and 15%

Question: What about the “Population Tubulin-Different-Phenotype (%)” value [1] of the same compound?
Answer: 26% and 23%

Question: And the “Total Cell Count” value [1]?
Answer: 469 and 315

Question: And the “Population Apoptotic (%)” value [2]?
Answer: 42% and 35%

Question: And the “Population Fragmented Nuclei (%)” value [2]?
Answer: 6% and 5%

Question: And the “Population Healthy Nuclei (%)” value [2]?
Answer: 80% and 78%

Question: What about the “Population Hoechst High Intensity Objects (%)” value [2] of the same compound?
Answer: 7% and 11%

Question: And the “Population Membrane Permeable-Phenotype (%)” value [2]?
Answer: 0%

Question: And the “Population Mitochondria Different-Phenotype (%)” value [2]?
Answer: 51% and 69%

Question: And the “Population Mitotic Cells (%)” value [2]?
Answer: 57% and 65%

Question: What about the “Population Normal (%)” value [2] of the same compound?
Answer: 92% and 88%

Question: And the “Population Pyknosed Nuclei (%)” value [2]?
Answer: 12% and 16%

Question: What about the “Population Tubulin-Different-Phenotype (%)” value [2] of the same compound?
Answer: 38% and 33%

Question: And the “Total Cell Count” value [2]?
Answer: 356 and 280

Question: What about the “Population Apoptotic (%)” value [3] of the same compound?
Answer: 26% and 44%

Question: What about the “Population Fragmented Nuclei (%)” value [3] of the same compound?
Answer: 7% and 6%

Question: And the “Population Healthy Nuclei (%)” value [3]?
Answer: 81% and 84%

Question: And the “Population Hoechst High Intensity Objects (%)” value [3]?
Answer: 2% and 7%

Question: What about the “Population Membrane Permeable-Phenotype (%)” value [3] of the same compound?
Answer: 0%

Question: What about the “Population Mitochondria Different-Phenotype (%)” value [3] of the same compound?
Answer: 22% and 37%

Question: And the “Population Mitotic Cells (%)” value [3]?
Answer: 73% and 55%

Question: And the “Population Normal (%)” value [3]?
Answer: 97% and 92%

Question: What about the “Population Pyknosed Nuclei (%)” value [3] of the same compound?
Answer: 11% and 8%

Question: What about the “Population Tubulin-Different-Phenotype (%)” value [3] of the same compound?
Answer: 17% and 15%

Question: And the “Total Cell Count” value [3]?
Answer: 617 and 357

Question: What about the “Population Apoptotic (%)” value [4] of the same compound?
Answer: 40%

Question: And the “Population Fragmented Nuclei (%)” value [4]?
Answer: 10% and 9%

Question: What about the “Population Healthy Nuclei (%)” value [4] of the same compound?
Answer: 73% and 77%

Question: What about the “Population Hoechst High Intensity Objects (%)” value [4] of the same compound?
Answer: 5%

Question: What about the “Population Membrane Permeable-Phenotype (%)” value [4] of the same compound?
Answer: 0%

Question: And the “Population Mitochondria Different-Phenotype (%)” value [4]?
Answer: 34% and 46%

Question: What about the “Population Mitotic Cells (%)” value [4] of the same compound?
Answer: 60%

Question: What about the “Population Normal (%)” value [4] of the same compound?
Answer: 94%

Question: What about the “Population Pyknosed Nuclei (%)” value [4] of the same compound?
Answer: 16% and 12%

Question: What about the “Population Tubulin-Different-Phenotype (%)” value [4] of the same compound?
Answer: 23% and 22%

Question: And the “Total Cell Count” value [4]?
Answer: 462 and 384

Question: And the “Population Apoptotic (%)” value [5]?
Answer: 16% and 28%

Question: What about the “Population Fragmented Nuclei (%)” value [5] of the same compound?
Answer: 10% and 11%

Question: And the “Population Healthy Nuclei (%)” value [5]?
Answer: 83%

Question: What about the “Population Hoechst High Intensity Objects (%)” value [5] of the same compound?
Answer: 2%

Question: And the “Population Membrane Permeable-Phenotype (%)” value [5]?
Answer: 0% and 2%

Question: What about the “Population Mitochondria Different-Phenotype (%)” value [5] of the same compound?
Answer: 18% and 21%

Question: And the “Population Mitotic Cells (%)” value [5]?
Answer: 83% and 71%

Question: What about the “Population Normal (%)” value [5] of the same compound?
Answer: 97%

Question: What about the “Population Pyknosed Nuclei (%)” value [5] of the same compound?
Answer: 6% and 4%

Question: What about the “Population Tubulin-Different-Phenotype (%)” value [5] of the same compound?
Answer: 11% and 10%

Question: And the “Total Cell Count” value [5]?
Answer: 1062 and 591

Question: What about the “Population Apoptotic (%)” value [6] of the same compound?
Answer: 26% and 35%

Question: And the “Population Fragmented Nuclei (%)” value [6]?
Answer: 16% and 8%

Question: What about the “Population Healthy Nuclei (%)” value [6] of the same compound?
Answer: 72% and 83%

Question: What about the “Population Hoechst High Intensity Objects (%)” value [6] of the same compound?
Answer: 4%

Question: And the “Population Membrane Permeable-Phenotype (%)” value [6]?
Answer: 0%

Question: And the “Population Mitochondria Different-Phenotype (%)” value [6]?
Answer: 25% and 27%

Question: What about the “Population Mitotic Cells (%)” value [6] of the same compound?
Answer: 73% and 65%

Question: What about the “Population Normal (%)” value [6] of the same compound?
Answer: 95%

Question: And the “Population Pyknosed Nuclei (%)” value [6]?
Answer: 10% and 7%

Question: And the “Population Tubulin-Different-Phenotype (%)” value [6]?
Answer: 16% and 12%

Question: What about the “Total Cell Count” value [6] of the same compound?
Answer: 646 and 550
